# Measured values reported in ChEMBL document CHEMBL1152489, “Synthesis and biological evaluation of a novel series of 1,5-benzothiazepine derivatives as potential antimicrobial agents” (2009).
# Activity calls are given as the source filed them. No cut-off for these calls is given here.
# Tested on: Candida albicans
# Experiment: Antifungal activity against Candida albicans ATCC 10231 at 200 ug/disk after 24 hrs by disk diffusion method
# Assay type: functional
# Details: not given
# Summary of the method: (§1)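 Disk diffusion on media seeded with the organism. Sterile paper discs (6 mm) carried test compound dissolved in DMSO at 12.5, 50, 100 or 200 µg/disc. DMSO-only discs served as controls. Plates were incubated 24 h at 37 °C. The read-out is the growth-inhibition zone diameter in mm, averaged over three trials (±1 mm).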
row,Structure (SMILES),inhibition zone (IZ)
1,CCOC(=O)C1=C(C)Nc2ccccc2SC1c1ccccc1Cl (stereo not drawn),inactive
2,CCOC(=O)C1=C(C)Nc2ccccc2SC1c1ccc(F)cc1 (stereo not drawn),inactive
3,CC(=O)C1=C(C)Nc2cc(Cl)ccc2SC1c1ccccc1[N+](=O)[O-] (stereo not drawn),inactive
4,CC(=O)C1=C(C)Nc2cc(Cl)ccc2SC1c1ccc(Cl)cc1Cl (stereo not drawn),inactive

# Tested on: Candida albicans
# Experiment: Antifungal activity against Candida albicans ATCC 10231 at 100 ug/disk after 24 hrs by disk diffusion method
# Assay type: functional
# Details: not given
# Summary of the method: as §1
row,Structure (SMILES),inhibition zone (IZ)
1,CCOC(=O)C1=C(C)Nc2ccccc2SC1c1ccccc1Cl (stereo not drawn),inactive
2,CCOC(=O)C1=C(C)Nc2ccccc2SC1c1ccc(F)cc1 (stereo not drawn),inactive
3,CC(=O)C1=C(C)Nc2cc(Cl)ccc2SC1c1ccccc1[N+](=O)[O-] (stereo not drawn),inactive
4,CC(=O)C1=C(C)Nc2cc(Cl)ccc2SC1c1ccc(Cl)cc1Cl (stereo not drawn),inactive

# Tested on: Candida albicans
# Experiment: Antifungal activity against Candida albicans ATCC 10231 at 50 ug/disk after 24 hrs by disk diffusion method
# Assay type: functional
# Details: not given
# Summary of the method: as §1
row,Structure (SMILES),inhibition zone (IZ)
1,CCOC(=O)C1=C(C)Nc2ccccc2SC1c1ccccc1Cl (stereo not drawn),inactive
2,CCOC(=O)C1=C(C)Nc2ccccc2SC1c1ccc(F)cc1 (stereo not drawn),inactive
3,CC(=O)C1=C(C)Nc2cc(Cl)ccc2SC1c1ccccc1[N+](=O)[O-] (stereo not drawn),inactive
4,CC(=O)C1=C(C)Nc2cc(Cl)ccc2SC1c1ccc(Cl)cc1Cl (stereo not drawn),inactive

# Tested on: Staphylococcus aureus
# Experiment: Antibacterial activity against Staphylococcus aureus ATCC 25923 at 200 ug/disk after 24 hrs by disk diffusion method
# Assay type: functional
# Details: not given
# Summary of the method: as §1
row,Structure (SMILES),inhibition zone (IZ)
1,CCOC(=O)C1=C(C)Nc2ccccc2SC1c1ccccc1Cl (stereo not drawn),inactive
2,CCOC(=O)C1=C(C)Nc2ccccc2SC1c1ccc(F)cc1 (stereo not drawn),inactive

# Same assay, conditions: ATCC 25923, 24 h, read-out: IZ
row,Structure (SMILES),zone of inhibition at 200 µg/disc
1,CC(=O)C1=C(C)Nc2cc(Cl)ccc2SC1c1ccccc1[N+](=O)[O-] (stereo not drawn),8 mm
2,CC(=O)C1=C(C)Nc2cc(Cl)ccc2SC1c1ccc(Cl)cc1Cl (stereo not drawn),10 mm

# Tested on: Staphylococcus aureus
# Experiment: Antibacterial activity against Staphylococcus aureus ATCC 25923 at 100 ug/disk after 24 hrs by disk diffusion method
# Assay type: functional
# Details: not given
# Summary of the method: as §1
row,Structure (SMILES),inhibition zone (IZ)
1,CCOC(=O)C1=C(C)Nc2ccccc2SC1c1ccccc1Cl (stereo not drawn),inactive
2,CCOC(=O)C1=C(C)Nc2ccccc2SC1c1ccc(F)cc1 (stereo not drawn),inactive

# Same assay, conditions: ATCC 25923, 24 h, read-out: IZ
row,Structure (SMILES),zone of inhibition at 100 µg/disc
1,CC(=O)C1=C(C)Nc2cc(Cl)ccc2SC1c1ccccc1[N+](=O)[O-] (stereo not drawn),7 mm
2,CC(=O)C1=C(C)Nc2cc(Cl)ccc2SC1c1ccc(Cl)cc1Cl (stereo not drawn),7 mm

# Tested on: Staphylococcus aureus
# Experiment: Antibacterial activity against Staphylococcus aureus ATCC 25923 at 50 ug/disk after 24 hrs by disk diffusion method
# Assay type: functional
# Details: not given
# Summary of the method: as §1
row,Structure (SMILES),inhibition zone (IZ)
1,CCOC(=O)C1=C(C)Nc2ccccc2SC1c1ccccc1Cl (stereo not drawn),inactive
2,CCOC(=O)C1=C(C)Nc2ccccc2SC1c1ccc(F)cc1 (stereo not drawn),inactive
3,CC(=O)C1=C(C)Nc2cc(Cl)ccc2SC1c1ccc(Cl)cc1Cl (stereo not drawn),inactive

# Same assay, conditions: ATCC 25923, 24 h, read-out: IZ
row,Structure (SMILES),zone of inhibition at 50 µg/disc
1,CC(=O)C1=C(C)Nc2cc(Cl)ccc2SC1c1ccccc1[N+](=O)[O-] (stereo not drawn),7 mm

# Tested on: Staphylococcus epidermidis
# Experiment: Antibacterial activity against Staphylococcus epidermidis ATCC 26069 at 200 ug/disk after 24 hrs by disk diffusion method
# Assay type: functional
# Details: not given
# Summary of the method: as §1
row,Structure (SMILES),inhibition zone (IZ)
1,CCOC(=O)C1=C(C)Nc2ccccc2SC1c1ccccc1Cl (stereo not drawn),inactive
2,CCOC(=O)C1=C(C)Nc2ccccc2SC1c1ccc(F)cc1 (stereo not drawn),inactive
3,CC(=O)C1=C(C)Nc2cc(Cl)ccc2SC1c1ccc(Cl)cc1Cl (stereo not drawn),inactive

# Same assay, conditions: ATCC 26069, 24 h, read-out: IZ
row,Structure (SMILES),zone of inhibition at 200 µg/disc
1,CC(=O)C1=C(C)Nc2cc(Cl)ccc2SC1c1ccccc1[N+](=O)[O-] (stereo not drawn),8 mm

# Tested on: Staphylococcus epidermidis
# Experiment: Antibacterial activity against Staphylococcus epidermidis ATCC 26069 at 100 ug/disk after 24 hrs by disk diffusion method
# Assay type: functional
# Details: not given
# Summary of the method: as §1
row,Structure (SMILES),inhibition zone (IZ)
1,CCOC(=O)C1=C(C)Nc2ccccc2SC1c1ccccc1Cl (stereo not drawn),inactive
2,CCOC(=O)C1=C(C)Nc2ccccc2SC1c1ccc(F)cc1 (stereo not drawn),inactive
3,CC(=O)C1=C(C)Nc2cc(Cl)ccc2SC1c1ccc(Cl)cc1Cl (stereo not drawn),inactive

# Same assay, conditions: ATCC 26069, 24 h, read-out: IZ
row,Structure (SMILES),zone of inhibition at 100 µg/disc
1,CC(=O)C1=C(C)Nc2cc(Cl)ccc2SC1c1ccccc1[N+](=O)[O-] (stereo not drawn),8 mm

# Tested on: Staphylococcus epidermidis
# Experiment: Antibacterial activity against Staphylococcus epidermidis ATCC 26069 at 50 ug/disk after 24 hrs by disk diffusion method
# Assay type: functional
# Details: not given
# Summary of the method: as §1
row,Structure (SMILES),inhibition zone (IZ)
1,CCOC(=O)C1=C(C)Nc2ccccc2SC1c1ccccc1Cl (stereo not drawn),inactive
2,CCOC(=O)C1=C(C)Nc2ccccc2SC1c1ccc(F)cc1 (stereo not drawn),inactive
3,CC(=O)C1=C(C)Nc2cc(Cl)ccc2SC1c1ccc(Cl)cc1Cl (stereo not drawn),inactive

# Same assay, conditions: ATCC 26069, 24 h, read-out: IZ
row,Structure (SMILES),zone of inhibition at 50 µg/disc
1,CC(=O)C1=C(C)Nc2cc(Cl)ccc2SC1c1ccccc1[N+](=O)[O-] (stereo not drawn),7 mm

# Tested on: Escherichia coli
# Experiment: Antibacterial activity against Escherichia coli ATCC 44752 at 200 ug/disk after 24 hrs by disk diffusion method
# Assay type: functional, organism-based
# Details: not given
# Summary of the method: as §1
row,Structure (SMILES),inhibition zone (IZ)
1,CCOC(=O)C1=C(C)Nc2ccccc2SC1c1ccccc1Cl (stereo not drawn),inactive
2,CCOC(=O)C1=C(C)Nc2ccccc2SC1c1ccc(F)cc1 (stereo not drawn),inactive
3,CC(=O)C1=C(C)Nc2cc(Cl)ccc2SC1c1ccccc1[N+](=O)[O-] (stereo not drawn),inactive
4,CC(=O)C1=C(C)Nc2cc(Cl)ccc2SC1c1ccc(Cl)cc1Cl (stereo not drawn),inactive

# Tested on: Escherichia coli
# Experiment: Antibacterial activity against Escherichia coli ATCC 44752 at 100 ug/disk after 24 hrs by disk diffusion method
# Assay type: functional, organism-based
# Details: not given
# Summary of the method: as §1
row,Structure (SMILES),inhibition zone (IZ)
1,CCOC(=O)C1=C(C)Nc2ccccc2SC1c1ccccc1Cl (stereo not drawn),inactive
2,CCOC(=O)C1=C(C)Nc2ccccc2SC1c1ccc(F)cc1 (stereo not drawn),inactive
3,CC(=O)C1=C(C)Nc2cc(Cl)ccc2SC1c1ccccc1[N+](=O)[O-] (stereo not drawn),inactive
4,CC(=O)C1=C(C)Nc2cc(Cl)ccc2SC1c1ccc(Cl)cc1Cl (stereo not drawn),inactive

# Tested on: Escherichia coli
# Experiment: Antibacterial activity against Escherichia coli ATCC 44752 at 50 ug/disk after 24 hrs by disk diffusion method
# Assay type: functional, organism-based
# Details: not given
# Summary of the method: as §1
row,Structure (SMILES),inhibition zone (IZ)
1,CCOC(=O)C1=C(C)Nc2ccccc2SC1c1ccccc1Cl (stereo not drawn),inactive
2,CCOC(=O)C1=C(C)Nc2ccccc2SC1c1ccc(F)cc1 (stereo not drawn),inactive
3,CC(=O)C1=C(C)Nc2cc(Cl)ccc2SC1c1ccccc1[N+](=O)[O-] (stereo not drawn),inactive
4,CC(=O)C1=C(C)Nc2cc(Cl)ccc2SC1c1ccc(Cl)cc1Cl (stereo not drawn),inactive
